According to ChEMBL document CHEMBL1777717, “Potent and selective oxindole-based vasopressin 1b receptor antagonists with improved pharmacokinetic properties” (Bioorg Med Chem Lett, 2011):
Active and inactive are the calls of the source. The calls are words filed in the database; no cut-off is given here.

How the values were obtained:
Vasopressin V2 receptor = Vasopressin V2 receptor (Homo sapiens, UniProt P30518); test: Displacement of [3H]AVP from human vasopressin V2 receptor expressed in CHO cells by scintillation counting; format: cell-based
How it was run: (§1)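 Ki from radioligand displacement at the human receptor, run per a previously published protocol; each value is the mean of at least two experiments.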

Vasopressin V1a receptor = Vasopressin V1a receptor (Homo sapiens, UniProt P37288); test: Displacement of [3H]AVP from human vasopressin V1a receptor expressed in CHO cells by scintillation counting; format: cell-based; how it was run: as §1
[1] = Intrinsic clearance in rat liver microsomes measured up to 40 mins by HPLC-MS method; format: ADME, Microsome
How it was run: (§2)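 Intrinsic clearance determined by liver microsome incubation using a previously published procedure, reported in µL/min/mg; each value is the mean of at least two experiments.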

Oxytocin receptor = biological target: T1, Oxytocin receptor (Homo sapiens, UniProt P30559); test: Displacement of radiolabeled oxytocin from human oxytocin receptor expressed in CHO cells by scintillation counting; format: cell-based; how it was run: as §1
T1 sequence (P30559 whole entry): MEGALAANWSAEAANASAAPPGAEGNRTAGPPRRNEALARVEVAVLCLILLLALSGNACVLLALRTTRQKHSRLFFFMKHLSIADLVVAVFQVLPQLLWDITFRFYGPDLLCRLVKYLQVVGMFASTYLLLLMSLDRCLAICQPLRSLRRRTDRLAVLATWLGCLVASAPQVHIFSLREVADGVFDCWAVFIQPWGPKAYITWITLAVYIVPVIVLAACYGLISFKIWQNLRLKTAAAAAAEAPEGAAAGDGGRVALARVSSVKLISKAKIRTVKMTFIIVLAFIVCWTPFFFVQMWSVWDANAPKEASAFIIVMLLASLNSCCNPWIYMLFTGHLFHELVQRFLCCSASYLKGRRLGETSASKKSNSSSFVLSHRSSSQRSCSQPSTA

[2] = Intrinsic clearance in human liver microsomes measured up to 40 mins by HPLC-MS method; format: ADME, Microsome; how it was run: as §2
Vasopressin V1b receptor = biological target: T2, Vasopressin V1b receptor (Homo sapiens, UniProt P47901); test: Displacement of [3H]AVP from human vasopressin V1b receptor expressed in CHO cells by scintillation counting; format: cell-based
T2 sequence (P47901 whole entry): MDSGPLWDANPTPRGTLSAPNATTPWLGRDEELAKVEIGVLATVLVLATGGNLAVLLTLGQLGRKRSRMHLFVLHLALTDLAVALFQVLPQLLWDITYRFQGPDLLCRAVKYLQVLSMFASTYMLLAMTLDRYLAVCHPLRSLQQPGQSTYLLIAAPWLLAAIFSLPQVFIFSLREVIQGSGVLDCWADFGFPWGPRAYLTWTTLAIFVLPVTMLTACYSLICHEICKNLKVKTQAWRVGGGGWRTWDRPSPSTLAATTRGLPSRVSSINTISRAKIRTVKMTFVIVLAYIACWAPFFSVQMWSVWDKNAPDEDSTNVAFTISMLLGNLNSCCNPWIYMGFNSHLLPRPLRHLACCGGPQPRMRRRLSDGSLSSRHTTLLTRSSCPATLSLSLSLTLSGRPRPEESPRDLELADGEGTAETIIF

Homo sapiens [3] = species on record: Homo sapiens; test: Selectivity ratio of Ki for human vasopressin V1b receptor over Ki for human vasopressin V2 receptor
Homo sapiens [4] = species on record: Homo sapiens; test: Selectivity ratio of Ki for human vasopressin V1b receptor over Ki for human vasopressin V1a receptor
Homo sapiens [5] = species on record: Homo sapiens; test: Selectivity ratio of Ki for human vasopressin V1b receptor over Ki for human oxytocin receptor
[6] = Ratio of AUC in brain to plasma in rat at 10 mg/kg, ip; format: ADME, organism-based; set-up: dose 10 mg/kg, route intraperitoneal; conditions: brain and plasma, read-out: Ratio AUC
[7] = Terminal half life in rat at 2 mg/kg, iv; format: ADME, organism-based; set-up: dose 2 mg/kg, route intravenous; conditions: in vivo, read-out: beta t1/2 (converted)
[8] = Volume of distribution at steady state in rat at 2 mg/kg, iv; format: ADME, organism-based; set-up: dose 2 mg/kg, route intravenous; conditions: in vivo, read-out: Vdss
[9] = Clearance in rat plasma at 2 mg/kg, iv; format: ADME, organism-based; set-up: dose 2 mg/kg, route intravenous
[10] = Oral bioavailability in rat plasma at 10 mg/kg; format: ADME, organism-based
Rattus norvegicus = test: Antidepressant activity in rat at 3 mg/kg, ip by forced swimming test; format: functional, organism-based; set-up: dose 3 mg/kg

Chain of Vasopressin V1a receptor (P37288 whole entry): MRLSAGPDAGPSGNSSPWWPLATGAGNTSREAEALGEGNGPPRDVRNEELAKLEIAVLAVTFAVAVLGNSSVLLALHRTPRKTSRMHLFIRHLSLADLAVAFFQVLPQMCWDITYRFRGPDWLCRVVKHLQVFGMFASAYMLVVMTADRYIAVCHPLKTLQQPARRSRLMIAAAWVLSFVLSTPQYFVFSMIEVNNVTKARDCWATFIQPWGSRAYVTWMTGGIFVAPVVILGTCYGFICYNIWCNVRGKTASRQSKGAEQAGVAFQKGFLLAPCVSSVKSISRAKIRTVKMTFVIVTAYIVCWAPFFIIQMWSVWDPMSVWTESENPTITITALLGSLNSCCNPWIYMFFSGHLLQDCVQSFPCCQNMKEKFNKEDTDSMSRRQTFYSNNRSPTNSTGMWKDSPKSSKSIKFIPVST
Chain of Vasopressin V2 receptor (P30518 whole entry): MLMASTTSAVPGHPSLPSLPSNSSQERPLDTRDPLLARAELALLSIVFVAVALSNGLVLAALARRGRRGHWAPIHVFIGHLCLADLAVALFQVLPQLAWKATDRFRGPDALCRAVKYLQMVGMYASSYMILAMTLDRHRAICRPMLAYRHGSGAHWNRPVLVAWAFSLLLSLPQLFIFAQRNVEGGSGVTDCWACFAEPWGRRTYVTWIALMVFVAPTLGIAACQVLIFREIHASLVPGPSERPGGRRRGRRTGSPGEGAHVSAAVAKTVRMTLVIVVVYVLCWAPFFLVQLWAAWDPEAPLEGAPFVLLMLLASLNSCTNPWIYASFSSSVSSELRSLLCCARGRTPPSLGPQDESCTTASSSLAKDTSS

Structure (SMILES) | Ki (Vasopressin V2 receptor) [nM] | Ki (Vasopressin V1a receptor) [nM] | microsomal CLint [1] [µL/min/mg] | Ki (Oxytocin receptor) [nM] | microsomal CLint [2] [µL/min/mg] | Ki (Vasopressin V1b receptor) [nM] | Ratio Ki (Homo sapiens [3]) | Ratio Ki (Homo sapiens [4]) | Ratio Ki (Homo sapiens [5]) | Kp [6] | half-life [7] [h] | Vd [8] [L/kg] | clearance [9] [mL/min/kg] | bioavailability [10] [%] | Activity (Rattus norvegicus)
COc1ccc(S(=O)(=O)N2C(=O)[C@@](c3cccnc3OC)(N3CCC[C@H]3C(=O)N(C)C)c3cc(Cl)ccc32)c(OC)c1 | > 1000 | 219 | 446 | 62 | 359 | 3.8 | – | – | – | – | – | – | – | – | –
COc1ccc(S(=O)(=O)N2C(=O)[C@@](c3cnc(OC)nc3OC)(N3C[C@H](O)C[C@H]3C(=O)N(C)C)c3cc(Cl)ccc32)c(OC)c1 | 636 | 173 | 366 | 45 | 203 | 5.6 | – | – | – | – | – | – | – | – | –
COc1ccc(S(=O)(=O)N2C(=O)[C@@](c3cccnc3OC)(N3CCCC3c3ccccn3)c3cc(Cl)ccc32)c(OC)c1 (mixture of isomers) | – | – | 702 | – | 183 | 786 | – | – | – | – | – | – | – | – | –
COc1ccc(S(=O)(=O)N2C(=O)[C@@](c3cnccc3OC)(N3C[C@H](O)C[C@H]3C(=O)N(C)C)c3cc(Cl)ccc32)c(OC)c1 | > 1000 | 49 | 413 | – | 158 | 2.1 | – | – | – | – | – | – | – | – | –
COc1ccc(S(=O)(=O)N2C(=O)[C@@](c3cccnc3OC)(N3C[C@H](O)C[C@H]3C(=O)N(C)C)c3cc(Cl)ccc32)c(OC)c1 | 618 | 55 | 446 | 42 | 323 | 1.3 | – | – | – | – | – | – | – | – | –
COc1ccc(S(=O)(=O)N2C(=O)[C@@](c3nccnc3OC)(N3C[C@H](O)C[C@H]3C(=O)N(C)C)c3cc(Cl)ccc32)c(OC)c1 | > 1000 | 500 | 1030 | 271 | 302 | 26 | – | – | – | – | – | – | – | – | –
COc1ccc(S(=O)(=O)N2C(=O)[C@@](c3cccnc3OC)(N3CCCC3c3ncco3)c3cc(Cl)ccc32)c(OC)c1 (mixture of isomers) | – | – | – | – | – | 101 | – | – | – | – | – | – | – | – | –
COc1ccc(S(=O)(=O)N2C(=O)[C@@](c3cccnc3OC)(N3CCC[C@H]3c3ncco3)c3cc(Cl)ccc32)cc1 | – | – | 356 | – | 75 | 20 | – | – | – | – | – | – | – | – | –
COc1ccc(S(=O)(=O)N2C(=O)[C@@](c3ccccc3OC)(N3C[C@H](O)C[C@H]3C(=O)N(C)C)c3cc(Cl)ccc32)c(OC)c1 | – | – | 432 | – | 343 | – | – | – | – | 0.03 | 0.5 | 2.8 | 86.7 | 12 | –
COc1ccc(S(=O)(=O)N2C(=O)[C@@](c3cccnc3OC)(N3CCCC3c3nccs3)c3cc(Cl)ccc32)c(OC)c1 (mixture of isomers) | – | – | 476 | – | 373 | 276 | – | – | – | – | – | – | – | – | –
CNCc1ccc(OC)c([C@@]2(N3CCC[C@H]3c3ncco3)C(=O)N(S(=O)(=O)c3ccc(OC)cc3)c3ccc(Cl)cc32)c1 | > 1000 | 243 | 62 | 135 | 64 | 3.9 | – | – | – | 0.31 | 3.3 | 13 | 50 | 68 | Active
COc1ccc(S(=O)(=O)N2C(=O)[C@@](c3cc(CN(C)C)ccc3OC)(N3CCC[C@H]3c3ncco3)c3cc(Cl)ccc32)cc1 | > 1000 | 289 | 217 | 115 | 204 | 2 | – | – | – | – | – | – | – | – | –
COc1ccc(S(=O)(=O)N2C(=O)[C@@](c3cccnc3OC)(N3CCCC3c3cccs3)c3cc(Cl)ccc32)c(OC)c1 (mixture of isomers) | – | – | – | – | – | > 10000 | – | – | – | – | – | – | – | – | –
COc1ccc(S(=O)(=O)N2C(=O)[C@@](c3cccnc3OC)(N3CCCC3c3ccccc3)c3cc(Cl)ccc32)c(OC)c1 (mixture of isomers) | – | – | – | – | – | > 10000 | – | – | – | – | – | – | – | – | –

More lines, main results first:

Ki (Vasopressin V2 receptor) [nM] | Ki (Vasopressin V1a receptor) [nM] | microsomal CLint [1] [µL/min/mg] | Ki (Oxytocin receptor) [nM] | microsomal CLint [2] [µL/min/mg] | Ki (Vasopressin V1b receptor) [nM] | Ratio Ki (Homo sapiens [3]) | Ratio Ki (Homo sapiens [4]) | Ratio Ki (Homo sapiens [5]) | Structure (SMILES) | Kp [6] | half-life [7] [h] | Vd [8] [L/kg] | clearance [9] [mL/min/kg] | bioavailability [10] [%] | Activity (Rattus norvegicus)
> 1000 | 74 | 148 | 29 | 394 | 0.26 | – | – | – | COc1ccc(S(=O)(=O)N2C(=O)[C@@](c3cc(CN4CCCC4)ccc3OC)(N3CCC[C@H]3C(=O)N(C)C)c3cc(Cl)ccc32)c(OC)c1 | – | – | – | – | – | –
> 1000 | 10 | 101 | 17 | 506 | 0.03 | > 100 | > 100 | > 100 | COc1ccc(S(=O)(=O)N2C(=O)[C@@](c3cc(CN4CCCC4)ccc3OC)(N3CCC[C@H]3C(=O)N(C)C)c3cc(Cl)ccc32)cc1 | – | – | – | – | – | –
> 1000 | 15 | 56 | 7 | 378 | 0.04 | > 100 | > 100 | > 100 | COc1ccc(S(=O)(=O)N2C(=O)[C@@](c3ccc(CN4CCN(C)CC4)cc3OC)(N3CCC[C@H]3C(=O)N(C)C)c3cc(Cl)ccc32)cc1 | – | – | – | – | – | –
> 1000 | 13 | 78 | 20 | 414 | 0.03 | > 100 | > 100 | > 100 | COc1ccc(S(=O)(=O)N2C(=O)[C@@](c3cc(CN4CCN(C)CC4)ccc3OC)(N3CCC[C@H]3C(=O)N(C)C)c3cc(Cl)ccc32)cc1 | – | – | – | – | – | –
> 1000 | > 1000 | 117 | 45 | 155 | 0.81 | – | – | – | COc1ccc(S(=O)(=O)N2C(=O)[C@@](c3ccc(CN4CCCC4)cc3OC)(N3CCC[C@H]3C(=O)N(C)C)c3cc(Cl)ccc32)c(OC)c1 | – | – | – | – | – | –
> 1000 | 101 | 106 | 28 | 127 | 0.08 | > 100 | > 100 | > 100 | COc1ccc(S(=O)(=O)N2C(=O)[C@@](c3ccc(CN4CCCC4)cc3OC)(N3CCC[C@H]3C(=O)N(C)C)c3cc(Cl)ccc32)cc1 | – | – | – | – | – | –
> 1000 | 231 | 56 | 89 | 76 | 1.3 | – | – | – | COc1ccc(S(=O)(=O)N2C(=O)[C@@](c3cc(CN4CCN(C)CC4)ccc3OC)(N3CCC[C@H]3c3ncco3)c3cc(Cl)ccc32)cc1 | – | – | – | – | – | –
> 1000 | 193 | 164 | 170 | 80 | 1.2 | – | – | – | COc1ccc(S(=O)(=O)N2C(=O)[C@@](c3cc(CN4CCCC4)ccc3OC)(N3CCC[C@H]3c3ncco3)c3cc(Cl)ccc32)cc1 | – | – | – | – | – | –
